Assay results: ChEMBL document CHEMBL1143122, “Novel analogs of D-e-MAPP and B13. Part 1: synthesis and evaluation as potential anticancer agents” (Bioorg Med Chem, 2008)

Tests used:
[1] = test system: NCI-H322M; test: Antiproliferative activity against human NCI-H322M cells after 48 hrs; assay type: functional
How it was run: (§1)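 NCI 60-cell screen. Cells were grown in RPMI 1640 with 5% FBS and 2 mM L-glutamine, then plated at 5,000–40,000 cells/well according to doubling time and preincubated for 24 h at 37 °C in 5% CO2. Compounds were dissolved in DMSO at 400× the top final concentration and tested at five 10-fold dilutions from 10−4 to 10−8 M for 48 h. Growth was read spectrophotometrically; GI50 is 50% net protein reduction.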

[2] = test system: SK-MEL-28; test: Antiproliferative activity against human SKMEL28 cells after 48 hrs; assay type: functional; conditions: SK-MEL-28, 48 h; how it was run: as §1
[3] = test system: OVCAR-8; test: Antiproliferative activity against human OVCAR8 cells after 48 hrs; assay type: functional; conditions: OVCAR-8, 48 h; how it was run: as §1
[4] = test system: MCF7; test: Drug level in human MCF7 cells at 10 uM per 10^6 cells after 0.5 hrs; assay type: ADME, cell-based; conditions: mcf7, 0.5 h
How it was run: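 MCF7 cells kept in RPMI 1640 with 10% fetal calf serum at 37 °C, 5% CO2, then treated with 10 μM analog. Intracellular analog measured over time by HPLC-MS in positive-ion MRM mode. Quantified against calibration curves made by spiking an artificial matrix with standards plus internal standard, using analyte/IS peak-area ratios and linear regression. Reported as pmol per 1×10^6 cells.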

[5] = test system: UACC-257; test: Antiproliferative activity against human UACC257 cells after 48 hrs; assay type: functional; conditions: UACC-257, 48 h
How it was run: (§2)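 NCI 60-cell-line screen. Lines grown in RPMI 1640 with 5% fetal bovine serum and 2 mM L-glutamine, plated at 5,000–40,000 cells/well according to doubling time, left 24 h at 37 °C in 5% CO2. Drug stocks in DMSO at 400-fold the top final concentration. Five 10-fold dilutions, 10−4 to 10−8 M, incubated 48 h. Growth read spectrophotometrically as net protein; GI50 taken as 50% reduction.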

[6] = test system: NCI-H460; test: Antiproliferative activity against human NCI-H460 cells after 48 hrs; assay type: functional; conditions: NCI-H460, 48 h; how it was run: as §1
[7] = test system: HOP-92; test: Antiproliferative activity against human HOP92 cells after 48 hrs; assay type: functional; conditions: HOP-92, 48 h; how it was run: as §1
[8] = test system: MCF7; test: Antiproliferative activity against human MCF7 cells after 48 hrs; assay type: functional, cell-based; conditions: MCF7, 48 h
[9] = test system: MOLT-4; test: Antiproliferative activity against human MOLT4 cells after 48 hrs; assay type: functional; conditions: MOLT-4, 48 h; how it was run: as §1
[10] = test system: CAKI-1; test: Antiproliferative activity against human CAKI1 cells after 48 hrs; assay type: functional; conditions: CAKI-1, 48 h; how it was run: as §1
[11] = test system: RPMI-8226; test: Antiproliferative activity against human RPMI8226 cells after 48 hrs; assay type: functional; conditions: RPMI-8226, 48 h; how it was run: as §1
[12] = test system: U-251; test: Antiproliferative activity against human U251 cells after 48 hrs; assay type: functional; conditions: U-251, 48 h; how it was run: as §2
[13] = test system: SK-MEL-2; test: Antiproliferative activity against human SKMEL2 cells after 48 hrs; assay type: functional; conditions: SK-MEL-2, 48 h; how it was run: as §1
[14] = test system: UACC-62; test: Antiproliferative activity against human UACC62 cells after 48 hrs; assay type: functional; conditions: UACC-62, 48 h; how it was run: as §2
[15] = test system: MDA-MB-231; test: Antiproliferative activity against human MDA-MB-231 cells after 48 hrs; assay type: functional; conditions: MDA-MB-231, 48 h; how it was run: as §1
[16] = test system: HOP-62; test: Antiproliferative activity against human HOP62 cells after 48 hrs; assay type: functional; conditions: HOP-62, 48 h; how it was run: as §1
[17] = Antiproliferative activity against human […] cells after 48 hrs; assay type: functional; how it was run: as §1
[18] = test system: SF-268; test: Antiproliferative activity against human SF268 cells after 48 hrs; assay type: functional; conditions: SF-268, 48 h; how it was run: as §1
[19] = test system: T47D; test: Antiproliferative activity against human T47D cells after 48 hrs; assay type: functional; how it was run: as §2
[20] = test system: SK-OV-3; test: Antiproliferative activity against human SKOV3 cells after 48 hrs; assay type: functional; conditions: SK-OV-3, 48 h; how it was run: as §1
[21] = test system: SNB-75; test: Antiproliferative activity against human SNB75 cells after 48 hrs; assay type: functional; conditions: SNB-75, 48 h; how it was run: as §1
[22] = test system: OVCAR-5; test: Antiproliferative activity against human OVCAR5 cells after 48 hrs; assay type: functional; conditions: OVCAR-5, 48 h; how it was run: as §1
[23] = test system: LOX IMVI; test: Antiproliferative activity against human LOXIMVI cells after 48 hrs; assay type: functional; how it was run: as §1
[24] = test system: K562; test: Antiproliferative activity against human K562 cells after 48 hrs; assay type: functional; conditions: K562, 48 h; how it was run: as §1
[25] = test system: DU-145; test: Antiproliferative activity against human DU145 cells after 48 hrs; assay type: functional; conditions: DU-145, 48 h; how it was run: as §1
[26] = test system: HCT-15; test: Antiproliferative activity against human HCT15 cells after 48 hrs; assay type: functional; conditions: Homo sapiens, HCT-15, 48 h; how it was run: as §1
[27] = test system: UO-31; test: Antiproliferative activity against human UO31 cells after 48 hrs; assay type: functional; conditions: UO-31, 48 h; how it was run: as §2
[28] = test system: MDA-MB-435; test: Antiproliferative activity against human MDA-MB-435 cells after 48 hrs; assay type: functional; conditions: Homo sapiens, MDA-MB-435, 48 h; how it was run: as §1
[29] = test system: BT-549; test: Antiproliferative activity against human BT549 cells after 48 hrs; assay type: functional; conditions: BT-549, 48 h; how it was run: as §1
[30] = read-out: Log LC50 (the source's name) (converted)

## CCCCCCCCCCCCCCN[C@H](C)[C@@H](O)c1ccccc1.Cl
[1]
  GI50: 1.91 µM
[1]; [30]
  CC50: 5.89 µM
[1]; read-out: Log TGI (converted)
  TGI: 3.31 µM
[2]
  GI50: 1.86 µM
  LC50: 5.75 µM
[2]; read-out: Log TGI (converted)
  TGI: 3.24 µM
[3]
  GI50: 1.82 µM
[3]; read-out: Log TGI (converted)
  TGI: 3.8 µM
[4]
  Drug uptake: 3600 pmol
[5]
  GI50: 1.66 µM
[5]; [30]
  CC50: 6.46 µM
[5]; read-out: Log TGI (converted)
  TGI: 3.31 µM
[6]
  GI50: 1.78 µM
[6]; [30]
  CC50: 6.17 µM
[6]; read-out: Log TGI (converted)
  TGI: 3.31 µM
[7]
  GI50: 1.55 µM
  LC50: 5.89 µM
[7]; read-out: Log TGI (converted)
  TGI: 3.02 µM
[8]
  IC50: 3.5 µM
[9]
  GI50: 0.871 µM
  LC50: 4.9 µM
[9]; read-out: Log TGI (converted)
  TGI: 2.19 µM
[10]
  GI50: 1.95 µM
[10]; [30]
  CC50: 5.75 µM
[10]; read-out: Log TGI (converted)
  TGI: 3.39 µM
[11]
  GI50: 3.39 µM
[11]; [30]
  CC50: 7.24 µM
[11]; read-out: Log TGI (converted)
  TGI: 3.63 µM
[12]
  GI50: 1.86 µM
[12]; [30]
  CC50: 5.89 µM
[12]; read-out: Log TGI (converted)
  TGI: 3.31 µM
[13]
  GI50: 2 µM
  LC50: 8.13 µM
[13]; read-out: Log TGI (converted)
  TGI: 3.98 µM
[14]
  GI50: 1.82 µM
  LC50: 6.61 µM
[14]; read-out: Log TGI (converted)
  TGI: 3.47 µM
[15]
  GI50: 1.74 µM
  LC50 (50% lethal concentration): 6.46 µM
[15]; read-out: Log TGI (converted)
  TGI: 3.39 µM
[16]
  GI50: 1.86 µM
[16]; [30]
  CC50: 5.89 µM
[16]; read-out: Log TGI (converted)
  TGI: 3.31 µM
[17]
  GI50: 1.62 µM
  LC50: 6.03 µM
[17]; read-out: Log TGI (converted)
  TGI: 3.09 µM
[18]
  GI50: 1.78 µM
  LC50: 6.76 µM
[18]; read-out: Log TGI (converted)
  TGI: 3.47 µM
[19]
  GI50: 2.29 µM
[19]; [30]
  CC50: 7.76 µM
[19]; read-out: Log TGI (converted)
  TGI: 4.17 µM
[20]
  GI50: 2.34 µM
[20]; [30]
  CC50: 9.77 µM
[20]; read-out: Log TGI (converted)
  TGI: 4.79 µM
[21]
  GI50: 2.09 µM
[21]; [30]
  CC50: 7.08 µM
[21]; read-out: Log TGI (converted)
  TGI: 3.89 µM
[22]
  GI50: 2 µM
[22]; [30]
  CC50: 6.17 µM
[22]; read-out: Log TGI (converted)
  TGI: 3.47 µM
[23]
  GI50: 1.82 µM
  LC50: 5.89 µM
[23]; read-out: Log TGI (converted)
  TGI: 3.31 µM
[24]
  GI50: 1.41 µM
  LC50: 5.62 µM
[24]; read-out: Log TGI (converted)
  TGI: 2.82 µM
[25]
  GI50: 1.48 µM
[25]; [30]
  CC50: 5.25 µM
[25]; read-out: Log TGI (converted)
  TGI: 2.82 µM
[26]
  GI50: 1.82 µM
  LC50: 5.89 µM
[26]; read-out: Log TGI (converted)
  TGI: 3.24 µM
[27]
  GI50: 1.74 µM
  LC50: 5.89 µM
[27]; read-out: Log TGI (converted)
  TGI: 3.24 µM
[28]
  GI50: 1.78 µM
  LC50: 5.62 µM
[28]; read-out: Log TGI (converted)
  TGI: 3.16 µM
[29]
  GI50: 1.12 µM
  LC50: 5.01 µM
[29]; read-out: Log TGI (converted)
  TGI: 2.4 µM
